Assay [1] has as its target Telomerase reverse transcriptase (Homo sapiens) (UniProt O14746). Put plainly: Inhibition of human tert transcriptional activity assessed as SEAP activity at 100 uM after 24 hrs by SEAP reporter assay. On the set-up: scale not given: the % may be the effect or the level left. In a few lines:
(§1)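 Reporter assay for hTERT transcriptional activity using secreted alkaline phosphatase. About 2 × 10³ cells per well were grown for 24 h at 37 °C, then given fresh medium. Buffer was added to the medium: 2 M diethanolamine, 1 mM MgCl2 and 20 mM L-homoarginine. p-Nitrophenyl phosphate was added to 12 mM final. The rate of absorbance increase was read at 405 nm.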

The target is the same in assay [2]. In words: Inhibition of human tert transcriptional activity assessed as SEAP activity at 10 uM after 24 hrs by SEAP reporter assay. The arrangement: scale not given: the % may be the effect or the level left. In a few lines: as §1
The target is the same in assay [3]. Put plainly: Inhibition of human tert transcriptional activity assessed as SEAP activity at 1 uM after 24 hrs by SEAP reporter assay. On the set-up: scale not given: the % may be the effect or the level left. In a few lines: as §1
Assay [4] can be described thus: Cytotoxicity against human H1299 cells assessed as cell viability at 100 uM after 48 hrs by MTT assay. The assay is classed as functional. To be noted: NCI-H1299, 48 h, read-out: Activity. In a few lines:
(§2)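 About 2×10³ H1299 cells per well were grown for 24 h at 37 °C in 5% CO2. Compound was dissolved in DMSO immediately before use, diluted in complete medium and left on cells for 48 h. MTT was then added for 4 h at 37 °C, followed by SDS/DMF lysis buffer for 16 h at 37 °C. Absorbance was read at 550 nm.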

Assay [5] can be described thus: Cytotoxicity against human H1299 cells assessed as cell viability at 10 uM after 48 hrs by MTT assay. In kind it is functional. Particulars: NCI-H1299, 48 h, read-out: Activity. The procedure, abridged: as §2
For orientation: Tetrazolium dyes change colour on reduction, which living cells bring about.

A short description of assay [6]: Cytotoxicity against human H1299 cells assessed as cell viability at 1 uM after 48 hrs by MTT assay. In kind it is functional. Particulars: NCI-H1299, 48 h, read-out: Activity. In a few lines:
as §2

Telomerase reverse transcriptase (Homo sapiens), sequence (O14746 whole entry): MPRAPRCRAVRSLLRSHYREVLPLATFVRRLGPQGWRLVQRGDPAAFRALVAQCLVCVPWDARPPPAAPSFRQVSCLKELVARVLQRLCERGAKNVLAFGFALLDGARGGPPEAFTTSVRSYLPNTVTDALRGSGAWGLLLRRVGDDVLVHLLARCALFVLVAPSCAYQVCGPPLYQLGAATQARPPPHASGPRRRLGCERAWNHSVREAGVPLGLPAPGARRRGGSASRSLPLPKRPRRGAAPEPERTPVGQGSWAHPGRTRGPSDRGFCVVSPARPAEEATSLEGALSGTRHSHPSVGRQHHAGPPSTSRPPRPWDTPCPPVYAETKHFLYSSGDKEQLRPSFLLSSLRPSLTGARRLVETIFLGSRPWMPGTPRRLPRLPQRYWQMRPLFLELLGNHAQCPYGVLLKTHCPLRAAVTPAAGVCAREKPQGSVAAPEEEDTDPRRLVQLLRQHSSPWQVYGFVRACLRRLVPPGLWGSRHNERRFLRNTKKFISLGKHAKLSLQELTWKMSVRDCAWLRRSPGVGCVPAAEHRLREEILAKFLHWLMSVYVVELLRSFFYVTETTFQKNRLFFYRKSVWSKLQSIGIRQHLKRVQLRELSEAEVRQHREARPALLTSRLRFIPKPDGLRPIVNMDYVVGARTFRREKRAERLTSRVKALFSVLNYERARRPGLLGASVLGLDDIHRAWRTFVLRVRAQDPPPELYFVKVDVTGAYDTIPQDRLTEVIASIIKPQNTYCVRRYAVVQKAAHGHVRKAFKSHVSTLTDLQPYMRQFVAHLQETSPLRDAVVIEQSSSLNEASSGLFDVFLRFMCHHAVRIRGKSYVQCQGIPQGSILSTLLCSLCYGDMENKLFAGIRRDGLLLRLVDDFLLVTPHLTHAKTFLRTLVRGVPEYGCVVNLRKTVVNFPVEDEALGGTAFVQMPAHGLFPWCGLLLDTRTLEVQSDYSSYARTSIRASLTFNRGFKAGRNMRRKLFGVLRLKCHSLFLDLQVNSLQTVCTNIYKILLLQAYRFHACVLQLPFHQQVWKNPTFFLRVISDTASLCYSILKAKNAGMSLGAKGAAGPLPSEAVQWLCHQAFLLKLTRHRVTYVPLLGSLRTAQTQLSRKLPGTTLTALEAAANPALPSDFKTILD

`O=C1c2ccccc2C(=O)c2c1ccc1nc(SCCCCCl)[nH]c21`: the Activity in assay [1] is 54%; in assay [2], 96%; in assay [3], 100%. In assay [4], the viability at 100 µM stood at 83%. Besides, the viability at 10 µM in assay [5] is 97%. The viability at 1 µM in assay [6] is 91%.
For the compound `CCN(CC)C(=O)CCSc1nc2ccc3c(c2[nH]1)C(=O)c1ccccc1C3=O`, the Activity in assay [1] was 64%; in assay [2] it was 98%; in assay [3] it was 97%. Moreover, the viability at 100 µM in assay [4] stood at 44%. Moreover, the viability at 10 µM in assay [5] is 77%. In addition, the viability at 1 µM in assay [6] was determined as 94%.
Regarding `COC(=O)/C=C/CSc1nc2ccc3c(c2[nH]1)C(=O)c1ccccc1C3=O`, the Activity in assay [1] came to 64%; in assay [2] it was 87%; in assay [3] it was 88%. In addition, in assay [4], the viability at 100 µM was 72%. Further, the viability at 10 µM in assay [5] worked out at 75%. For the same compound, the viability at 1 µM in assay [6] stood at 98%.
In the case of `COC(=O)CCCSc1nc2ccc3c(c2[nH]1)C(=O)c1ccccc1C3=O`, the Activity was 61% in assay [1], 83% in assay [2] and 88% in assay [3]. In addition, the viability at 100 µM in assay [4] is 57%. Moreover, in assay [5], the viability at 10 µM was found to be 83%. In assay [6], the viability at 1 µM was 83%.
With `O=C1c2ccccc2C(=O)c2c1ccc1nc(SCCCCCBr)[nH]c21`, the Activity in assay [1] was found to be 41%; in assay [2], 58%; in assay [3] it was 92%. For the same compound, the viability at 100 µM in assay [4] was determined as 37%. Further, in assay [5], the viability at 10 µM was found to be 82%. For the same compound, the viability at 1 µM in assay [6] was 84%.
As for `Nc1ccc2c(c1N)C(=O)c1ccccc1C2=O`, in assay [2], the Activity was found to be 77%. In addition, in assay [4], the viability at 100 µM was found to be 39%. Further, the viability at 10 µM in assay [5] was 95%. In assay [6], the viability at 1 µM was found to be 105%.
`CCCCSc1nc2ccc3c(c2[nH]1)C(=O)c1ccccc1C3=O`: the Activity in assay [1] was determined as 53%; in assay [2] it was 105%; in assay [3], 111%. Further, in assay [4], the viability at 100 µM amounted to 77%. Further, the viability at 10 µM in assay [5] stood at 135%. The viability at 1 µM in assay [6] is 82%.
In the case of `Cc1ccccc1CSc1nc2ccc3c(c2[nH]1)C(=O)c1ccccc1C3=O`, the Activity came out at 29% in assay [1], 83% in assay [2] and 88% in assay [3]. Also, the viability at 100 µM in assay [4] is 76%. For the same compound, the viability at 10 µM in assay [5] amounted to 81%. The viability at 1 µM in assay [6] was found to be 88%.
Regarding `C=CCSc1nc2ccc3c(c2[nH]1)C(=O)c1ccccc1C3=O`, the figures for the Activity in assay [1], in assay [2] and in assay [3] were 69%, 91% and 97%, respectively. The viability at 100 µM in assay [4] was determined as 79%. The viability at 10 µM in assay [5] came out at 96%. In addition, the viability at 1 µM in assay [6] turned out to be 100%.
For `CCCN(CCC)C(=O)CSc1nc2ccc3c(c2[nH]1)C(=O)c1ccccc1C3=O`, the figures for the Activity in assay [1], in assay [2] and in assay [3] were 85%, 91% and 94%, respectively. The viability at 100 µM in assay [4] worked out at 93%. In addition, the viability at 10 µM in assay [5] was 86%. In assay [6], the viability at 1 µM was found to be 95%.
As to `O=C1c2ccccc2C(=O)c2c1ccc1nc(SCCN3CCCCC3)[nH]c21`, the values for the Activity in assay [1], in assay [2] and in assay [3] were 14%, 100% and 111%, respectively. For the same compound, the viability at 100 µM in assay [4] was found to be 30%. The viability at 10 µM in assay [5] turned out to be 79%. Besides, in assay [6], the viability at 1 µM is 86%.
Turning to `O=C1c2ccccc2C(=O)c2c1ccc1nc(SC(=O)N3CCOCC3)[nH]c21`, the Activity in assay [1] was found to be 71%; in assay [2] it was 87%; in assay [3] it was 93%. Further, the viability at 100 µM in assay [4] was 90%. The viability at 10 µM in assay [5] is 94%. The viability at 1 µM in assay [6] is 89%.
Regarding `C#CCSc1nc2ccc3c(c2[nH]1)C(=O)c1ccccc1C3=O`, the values for the Activity in assay [1], in assay [2] and in assay [3] were 52%, 85% and 94%, respectively. Further, the viability at 100 µM in assay [4] is 75%. The viability at 10 µM in assay [5] was 96%. Moreover, the viability at 1 µM in assay [6] was 94%.
For `O=C(Sc1nc2ccc3c(c2[nH]1)C(=O)c1ccccc1C3=O)c1ccccc1[N+](=O)[O-]`, the Activity was determined as 81% in assay [1], 92% in assay [2] and 98% in assay [3]. In assay [4], the viability at 100 µM came out at 76%. Further, the viability at 10 µM in assay [5] worked out at 78%. The viability at 1 µM in assay [6] worked out at 80%.
In the case of `CN1CCN(C(=O)Sc2nc3ccc4c(c3[nH]2)C(=O)c2ccccc2C4=O)CC1`, the Activity is 38% in assay [1], 99% in assay [2] and 89% in assay [3]. Besides, in assay [4], the viability at 100 µM came to 71%. The viability at 10 µM in assay [5] amounted to 120%. The viability at 1 µM in assay [6] worked out at 102%.
For `O=C1c2ccccc2C(=O)c2c1ccc1nc(SC(=O)N3CCCC3)[nH]c21`, the Activity in assay [1] stood at 95%; in assay [2] it was 105%; in assay [3], 96%. For the same compound, the viability at 100 µM in assay [4] stood at 124%. Moreover, in assay [5], the viability at 10 µM was determined as 117%. Also, the viability at 1 µM in assay [6] was determined as 110%.
Consider `O=C1c2ccccc2C(=O)c2c1ccc1nc(SCCCN3CCCCC3)[nH]c21`, for which the Activity in assay [1] is 8%; in assay [2] it was 50%; in assay [3], 85%. The viability at 100 µM in assay [4] is 38%. For the same compound, the viability at 10 µM in assay [5] amounted to 70%. Also, the viability at 1 µM in assay [6] was found to be 71%.
Consider `O=C1c2ccccc2C(=O)c2c1ccc1nc(SCCCCCCCl)[nH]c21`, for which the figures for the Activity in assay [1], in assay [2] and in assay [3] were 53%, 98% and 105%, respectively. For the same compound, in assay [4], the viability at 100 µM is 88%. Also, the viability at 10 µM in assay [5] was 85%. In addition, the viability at 1 µM in assay [6] was determined as 83%.
For `CCN(CC)C(=O)CSc1nc2ccc3c(c2[nH]1)C(=O)c1ccccc1C3=O`, the Activity in assay [1] is 49%; in assay [2], 93%; in assay [3], 96%. The viability at 100 µM in assay [4] turned out to be 54%. The viability at 10 µM in assay [5] stood at 90%. Moreover, in assay [6], the viability at 1 µM was found to be 97%.
For `O=C1c2ccccc2C(=O)c2c1ccc1nc(SCC(=O)N3CCOCC3)[nH]c21`, the figures for the Activity in assay [1], in assay [2] and in assay [3] were 40%, 87% and 103%, respectively. In addition, the viability at 100 µM in assay [4] turned out to be 70%. For the same compound, the viability at 10 µM in assay [5] came out at 88%. In assay [6], the viability at 1 µM amounted to 91%.
Regarding `O=C1c2ccccc2C(=O)c2c1ccc1nc(SCCC(=O)N3CCCC3)[nH]c21`, the Activity in assay [1] is 67%; in assay [2], 90%; in assay [3], 87%. For the same compound, the viability at 100 µM in assay [4] came out at 57%. Further, the viability at 10 µM in assay [5] was found to be 110%. Also, the viability at 1 µM in assay [6] is 107%.
Take `O=C1c2ccccc2C(=O)c2c1ccc1nc(SCC(=O)N3CCCC3)[nH]c21`: the Activity turned out to be 64% in assay [1], 100% in assay [2] and 100% in assay [3]. The viability at 100 µM in assay [4] was found to be 62%. Moreover, the viability at 10 µM in assay [5] is 102%. Besides, the viability at 1 µM in assay [6] is 89%.
Consider `O=C(CCc1ccccc1)Sc1nc2ccc3c(c2[nH]1)C(=O)c1ccccc1C3=O`, for which the figures for the Activity in assay [1], in assay [2] and in assay [3] were 81%, 95% and 97%, respectively. Further, in assay [4], the viability at 100 µM was found to be 69%. Besides, the viability at 10 µM in assay [5] came to 93%. Besides, the viability at 1 µM in assay [6] is 95%.
As for `COc1cccc2c1C(=O)c1c(O)c3c(c(O)c1C2=O)C[C@@](O)(C(=O)CO)C[C@@H]3O[C@H]1C[C@H](N)[C@H](O)[C@H](C)O1` [DOXORUBICIN], the Activity in assay [1] is 5%; in assay [2], 14%; in assay [3] it was 34%. Further, the viability at 100 µM in assay [4] worked out at 0%. Moreover, in assay [5], the viability at 10 µM was determined as 0%. The viability at 1 µM in assay [6] came out at 17%.
On to `O=C1c2c(O)ccc(O)c2C(=O)c2c(NCCNCCO)ccc(NCCNCCO)c21` [MITOXANTRONE], for which the Activity was 7% in assay [1], 10% in assay [2] and 21% in assay [3]. Moreover, the viability at 100 µM in assay [4] stood at 0%. In addition, the viability at 10 µM in assay [5] was 0%. Moreover, the viability at 1 µM in assay [6] is 24%.
`O=C(Sc1nc2ccc3c(c2[nH]1)C(=O)c1ccccc1C3=O)c1cc(C(F)(F)F)ccc1C(F)(F)F`: the values for the Activity in assay [1], in assay [2] and in assay [3] were 75%, 96% and 102%, respectively. The viability at 100 µM in assay [4] is 79%. Further, in assay [5], the viability at 10 µM came to 100%. In addition, the viability at 1 µM in assay [6] is 95%.
Regarding `O=C1c2ccccc2C(=O)c2c1ccc1nc(SCCC(=O)N3CCOCC3)[nH]c21`, the Activity stood at 45% in assay [1], 97% in assay [2] and 105% in assay [3]. Also, in assay [4], the viability at 100 µM was found to be 50%. Moreover, in assay [5], the viability at 10 µM came to 102%. The viability at 1 µM in assay [6] was found to be 99%.
With `O=C1c2ccccc2C(=O)c2c1ccc1nc(SC(=O)N3CCCCC3)[nH]c21`, the results for the Activity in assay [1], in assay [2] and in assay [3] were 81%, 104% and 98%, respectively. Moreover, the viability at 100 µM in assay [4] came out at 116%. The viability at 10 µM in assay [5] is 116%. Further, the viability at 1 µM in assay [6] came to 97%.

(Values after ChEMBL document CHEMBL3120102, “Structure-based design, synthesis and biological evaluation of novel anthra[1,2-d]imidazole-6,11-dione homologues as potential antitumor agents” (2013).)
